One block for each compound: values may come before it.
Columns and labels:
Type in all cases: functional
Candida albicans [1] = test: Antibiofilm activity against Candida albicans ATCC 10231 by two dimensional checkerboard dilution method
Summary of the method: (§1)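 Biofilms grown on sterilized PVC disks: 1·10^6 cfu/ml Candida cells adhered for 1.5 h at 37 °C with shaking, washed with PBS, then matured 48 h at 37 °C in RPMI 1640 (MOPS, pH 7). Preformed biofilms were washed and exposed to drug, alone or in two-dimensional checkerboard combination, in RPMI 1640 for 24 h at 37 °C on a rocker.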

Candida albicans [2] = test: Antibiofilm activity against Candida albicans ATCC 24433 by two dimensional checkerboard dilution method; summary of the method: as §1
Candida albicans [3] = test: Antibiofilm activity against Candida albicans 17a18 by two dimensional checkerboard dilution method; summary of the method: as §1
Nakaseomyces glabratus [4] = test: Antibiofilm activity against Candida glabrata ATCC 15126 by two dimensional checkerboard dilution method; summary of the method: as §1
Nakaseomyces glabratus [5] = test: Antibiofilm activity against Candida glabrata 18a10 by two dimensional checkerboard dilution method; summary of the method: as §1
[6] = system: Meyerozyma guilliermondii; test: Antibiofilm activity against Candida guilliermondii ATCC 6260 by two dimensional checkerboard dilution method; summary of the method: as §1
[7] = system: Meyerozyma guilliermondii; test: Antibiofilm activity against Candida guilliermondii a83 by two dimensional checkerboard dilution method; summary of the method: as §1
[8] = system: Meyerozyma guilliermondii; test: Antibiofilm activity against Candida guilliermondii a410 by two dimensional checkerboard dilution method; summary of the method: as §1
Candida albicans [9] = test: Potentiation of anidulafungin-induced antibiofilm activity against Candida albicans ATCC 10231 at 0.1 uM to 100 mM after 48 hrs by XTT reduction assay relative to control; parameters: scale not given: the % may be the effect or the level left; summary of the method: as §1
[10] = system: Meyerozyma guilliermondii; test: Antibiofilm activity against Candida guilliermondii a83 at 0.1 uM to 100 mM after 48 hrs by XTT reduction assay relative to control; parameters: scale not given: the % may be the effect or the level left; summary of the method: as §1
Candida albicans [11] = test: Antibiofilm activity against Candida albicans ATCC 10231 by two dimensional checkerboard dilution method in presence of anidulafungin; summary of the method: as §1
Candida albicans [12] = test: Antibiofilm activity against Candida albicans ATCC 90028 by two dimensional checkerboard dilution method in presence of anidulafungin; summary of the method: as §1
Candida albicans [13] = test: Antibiofilm activity against Candida albicans ATCC 24433 by two dimensional checkerboard dilution method in presence of anidulafungin; summary of the method: as §1
Candida albicans [14] = test: Antibiofilm activity against Candida albicans 17a18 by two dimensional checkerboard dilution method in presence of anidulafungin; summary of the method: as §1
Nakaseomyces glabratus [15] = test: Antibiofilm activity against Candida glabrata ATCC 15126 by two dimensional checkerboard dilution method in presence of anidulafungin; summary of the method: as §1
Nakaseomyces glabratus [16] = test: Antibiofilm activity against Candida glabrata 18a10 by two dimensional checkerboard dilution method in presence of anidulafungin; summary of the method: as §1
[17] = system: Meyerozyma guilliermondii; test: Antibiofilm activity against Candida guilliermondii ATCC 6260 by two dimensional checkerboard dilution method in presence of anidulafungin; summary of the method: as §1
[18] = system: Meyerozyma guilliermondii; test: Antibiofilm activity against Candida guilliermondii a83 by two dimensional checkerboard dilution method in presence of anidulafungin; summary of the method: as §1
[19] = system: Meyerozyma guilliermondii; test: Antibiofilm activity against Candida guilliermondii a410 by two dimensional checkerboard dilution method in presence of anidulafungin; summary of the method: as §1
Candida albicans [20] = test: Potentiation of anidulafungin-induced antibiofilm activity against Candida albicans ATCC 10231 assessed as anidulafungin-fractional inhibitory concentration index by two dimensional checkerboard dilution method
Summary of the method: (§2)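 Biofilms grown on PVC disks: 1·10^6 cfu/ml in RPMI 1640 (MOPS, pH 7), 1.5 h adhesion at 37 °C with shaking, PBS wash, 48 h maturation at 37 °C. Preformed biofilms exposed 24 h at 37 °C to anidulafungin/NSAID checkerboard combinations in RPMI. XTT-menadione reduction read at 490 nm. SMIC = 50% metabolic reduction versus drug-free control. Triplicate runs on different days; FIC index calculated.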

Candida albicans [21] = test: Antibiofilm activity against Candida albicans ATCC 90028 assessed as fractional inhibitory concentration by two dimensional checkerboard dilution method in presence of anidulafungin; summary of the method: as §2
Candida albicans [22] = test: Potentiation of anidulafungin-induced antibiofilm activity against Candida albicans ATCC 90028 assessed as anidulafungin-fractional inhibitory concentration index by two dimensional checkerboard dilution method; summary of the method: as §2
Candida albicans [23] = test: Antibiofilm activity against Candida albicans ATCC 24433 assessed as fractional inhibitory concentration by two dimensional checkerboard dilution method in presence of anidulafungin; summary of the method: as §2
Candida albicans [24] = test: Antibiofilm activity against Candida albicans 17a18 assessed as fractional inhibitory concentration by two dimensional checkerboard dilution method in presence of anidulafungin; summary of the method: as §2
Candida albicans [25] = test: Potentiation of anidulafungin-induced antibiofilm activity against Candida albicans 17a18 assessed as anidulafungin-fractional inhibitory concentration index by two dimensional checkerboard dilution method; summary of the method: as §2
Nakaseomyces glabratus [26] = test: Potentiation of anidulafungin-induced antibiofilm activity against Candida glabrata ATCC 15126 assessed as anidulafungin-fractional inhibitory concentration index by two dimensional checkerboard dilution method; summary of the method: as §2
Nakaseomyces glabratus [27] = test: Antibiofilm activity against Candida glabrata 18a10 assessed as fractional inhibitory concentration by two dimensional checkerboard dilution method in presence of anidulafungin; summary of the method: as §2
Nakaseomyces glabratus [28] = test: Potentiation of anidulafungin-induced antibiofilm activity against Candida glabrata 18a10 assessed as anidulafungin-fractional inhibitory concentration index by two dimensional checkerboard dilution method; summary of the method: as §2
[29] = system: Meyerozyma guilliermondii; test: Potentiation of anidulafungin-induced antibiofilm activity against Candida guilliermondii ATCC 6260 assessed as anidulafungin-fractional inhibitory concentration index by two dimensional checkerboard dilution method; summary of the method: as §2
[30] = system: Meyerozyma guilliermondii; test: Antibiofilm activity against Candida guilliermondii a83 assessed as fractional inhibitory concentration by two dimensional checkerboard dilution method in presence of anidulafungin; summary of the method: as §2
[31] = system: Meyerozyma guilliermondii; test: Potentiation of anidulafungin-induced antibiofilm activity against Candida guilliermondii a83 assessed as anidulafungin-fractional inhibitory concentration index by two dimensional checkerboard dilution method; summary of the method: as §2
[32] = system: Meyerozyma guilliermondii; test: Antibiofilm activity against Candida guilliermondii a410 assessed as fractional inhibitory concentration by two dimensional checkerboard dilution method in presence of anidulafungin; summary of the method: as §2
[33] = system: Meyerozyma guilliermondii; test: Potentiation of anidulafungin-induced antibiofilm activity against Candida guilliermondii a410 assessed as anidulafungin-fractional inhibitory concentration index by two dimensional checkerboard dilution method; summary of the method: as §2
Nakaseomyces glabratus [34] = test: Antibiofilm activity against Candida glabrata ATCC 15126 at 0.1 uM to 100 mM after 48 hrs by XTT reduction assay relative to control; parameters: scale not given: the % may be the effect or the level left; summary of the method: as §1
Candida albicans [35] = test: Antibiofilm activity against Candida albicans 17a18 at 0.1 uM to 100 mM after 48 hrs by XTT reduction assay relative to control; parameters: scale not given: the % may be the effect or the level left; summary of the method: as §1
[36] = system: Meyerozyma guilliermondii; test: Potentiation of anidulafungin-induced antibiofilm activity against Candida guilliermondii a410 at 0.1 uM to 100 mM after 48 hrs by XTT reduction assay relative to control; parameters: scale not given: the % may be the effect or the level left; summary of the method: as §1
[37] = system: Meyerozyma guilliermondii; test: Potentiation of anidulafungin-induced antibiofilm activity against Candida guilliermondii ATCC 6260 at 0.1 uM to 100 mM after 48 hrs by XTT reduction assay relative to control; parameters: scale not given: the % may be the effect or the level left; summary of the method: as §1
Nakaseomyces glabratus [38] = test: Potentiation of anidulafungin-induced antibiofilm activity against Candida glabrata 18a10 at 0.1 uM to 100 mM after 48 hrs by XTT reduction assay relative to control; parameters: scale not given: the % may be the effect or the level left; summary of the method: as §1
Nakaseomyces glabratus [39] = test: Potentiation of anidulafungin-induced antibiofilm activity against Candida glabrata ATCC 15126 at 0.1 uM to 100 mM after 48 hrs by XTT reduction assay relative to control; parameters: scale not given: the % may be the effect or the level left; summary of the method: as §1
Candida albicans [40] = test: Potentiation of anidulafungin-induced antibiofilm activity against Candida albicans ATCC 24433 at 0.1 uM to 100 mM after 48 hrs by XTT reduction assay relative to control; parameters: scale not given: the % may be the effect or the level left; summary of the method: as §1

SMILES: CCCCCOc1ccc(-c2ccc(-c3ccc(C(=O)N[C@@H]4C[C@@H](O)[C@@H](O)NC(=O)[C@@H]5[C@@H](O)[C@@H](C)CN5C(=O)[C@H]([C@@H](C)O)NC(=O)[C@H]([C@H](O)[C@@H](O)c5ccc(O)cc5)NC(=O)[C@@H]5C[C@@H](O)CN5C(=O)[C@H]([C@H](C)O)NC4=O)cc3)cc2)cc1
MIC (Candida albicans [1]): 2 µg/mL
MIC (Candida albicans [2]): 2 µg/mL
MIC (Candida albicans [3]): 2 µg/mL
MIC (Nakaseomyces glabratus [4]): 2 µg/mL
MIC (Nakaseomyces glabratus [5]): 2 µg/mL
MIC [6]: 2 µg/mL
MIC [7]: 2 µg/mL
MIC [8]: 2 µg/mL

MIC (Candida albicans [1]): 200 µM
MIC (Candida albicans [11]): 10 µM
MIC (Candida albicans [12]): 10 µM
MIC (Candida albicans [2]): 1000 µM
MIC (Candida albicans [13]): 100 µM
MIC (Candida albicans [3]): 200 µM
MIC (Candida albicans [14]): 10 µM
MIC (Nakaseomyces glabratus [4]): 200 µM
MIC (Nakaseomyces glabratus [15]): 10 µM
MIC (Nakaseomyces glabratus [5]): 200 µM
MIC (Nakaseomyces glabratus [16]): 10 µM
MIC [6]: 1000 µM
MIC [17]: 100 µM
MIC [7]: 200 µM
MIC [18]: 10 µM
MIC [8]: 1000 µM
MIC [19]: 100 µM
SMILES: CC(=O)Oc1ccccc1C(=O)O [ASPIRIN]
Activity (Candida albicans [9]): 82.81%
Activity [10]: 46.22%
fractional inhibitory concentration index (FICI) (Candida albicans [20]): 0.1
Ratio (Candida albicans [21]): 0.05
fractional inhibitory concentration index (FICI) (Candida albicans [22]): 0.1
Ratio (Candida albicans [23]): 0.1
Ratio (Candida albicans [24]): 0.05
fractional inhibitory concentration index (FICI) (Candida albicans [25]): 0.1
fractional inhibitory concentration index (FICI) (Nakaseomyces glabratus [26]): 0.1
Ratio (Nakaseomyces glabratus [27]): 0.05
fractional inhibitory concentration index (FICI) (Nakaseomyces glabratus [28]): 0.1
fractional inhibitory concentration index (FICI) [29]: 0.15
Ratio [30]: 0.05
fractional inhibitory concentration index (FICI) [31]: 0.1
Ratio [32]: 0.1
fractional inhibitory concentration index (FICI) [33]: 0.15
Activity (Nakaseomyces glabratus [34]): 29.02%
Activity (Candida albicans [35]): 46.55%
Activity [36]: 41.54%
Activity [37]: 50.37%
Activity (Nakaseomyces glabratus [38]): 48.58%
Activity (Nakaseomyces glabratus [39]): 49.78%
Activity (Candida albicans [40]): 56.14%

From ChEMBL document CHEMBL3758165, “In vitro interactions between anidulafungin and nonsteroidal anti-inflammatory drugs on biofilms of Candida spp” (2016)
